Bioassay records: PubChem BioAssay, Johns Hopkins Ion Channel Center
KCNQ1 inh: blocks the human KCNQ1 potassium channel; CHO-K1 KCNQ1, FluxOR thallium flux fluorescence; stronger effect = higher value; B-score at 10 µM; 310,000 compounds, 1.3% hits;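 active = compounds whose thallium flux B-score, printed positive for inhibition, exceeds three library SD while starting fluorescence stays within three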;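 also: channel opened by potassium depolarization with thallium stimulus after 20 min compound exposure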
Target sequence (P51787 whole entry, looked up): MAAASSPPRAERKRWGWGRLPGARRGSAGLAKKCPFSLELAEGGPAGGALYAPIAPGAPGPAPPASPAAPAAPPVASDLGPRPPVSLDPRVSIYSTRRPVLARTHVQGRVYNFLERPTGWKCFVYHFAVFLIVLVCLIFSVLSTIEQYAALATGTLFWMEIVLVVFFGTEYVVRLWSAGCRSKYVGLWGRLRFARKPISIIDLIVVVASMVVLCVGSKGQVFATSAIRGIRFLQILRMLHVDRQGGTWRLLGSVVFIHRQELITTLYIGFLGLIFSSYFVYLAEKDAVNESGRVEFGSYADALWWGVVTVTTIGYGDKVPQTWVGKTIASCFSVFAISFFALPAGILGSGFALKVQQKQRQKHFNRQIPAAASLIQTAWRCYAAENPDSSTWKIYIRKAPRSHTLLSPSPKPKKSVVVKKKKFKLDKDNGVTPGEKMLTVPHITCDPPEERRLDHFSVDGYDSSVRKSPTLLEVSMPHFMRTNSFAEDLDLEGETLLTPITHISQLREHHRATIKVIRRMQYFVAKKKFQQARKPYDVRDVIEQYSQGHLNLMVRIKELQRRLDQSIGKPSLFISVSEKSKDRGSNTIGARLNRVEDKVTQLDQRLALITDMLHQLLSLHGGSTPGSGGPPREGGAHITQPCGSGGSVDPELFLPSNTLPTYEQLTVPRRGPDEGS
KCNK9 inh: human KCNK9 channel inhibition; HEK293 KCNK9, FluxOR thallium flux fluorescence; stronger effect = lower value; B-score at 10 µM; 310,000 compounds, 1.2% hits; Q9NPC2;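 active = ratio B-score over 3 SD below the library mean, with starting fluorescence within 5 SD of its mean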;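 also: negative B-score means less thallium flux so channel inhibition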
hERG rescue: compounds protecting human hERG from proarrhythmic drug block | Q12809 | CHO-hERG, FluxOR thallium flux, dofetilide IC70 present | activation (rescue from dofetilide block), less the hit threshold, % at 10 µM | 310,000 compounds, 0.51% hits | AID 1511;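 active = activation above the mean of controls blocked by dofetilide plus 5 SD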;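 also: thallium influx through hERG after potassium depolarization seen as dye fluorescence rise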
KCNK3 inh: human KCNK3 channel inhibition, primary screen | O14649 | CHO-KCNK3 thallium flux, FluxOR fluorescence; stronger effect = lower value | B-score at 10 µM | 340,000 compounds, 0.84% hits | AID 602410;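 active = B-score under library mean minus 4 SD, starting fluorescence ratio at most library mean plus 5 SD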;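 also: more negative B-score means stronger inhibition of thallium flux through KCNK3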
KCNQ1 act: potentiators or activators of human KCNQ1 potassium channel; B-score at 10 µM; P51787; CHO-K1 KCNQ1, thallium flux FluxOR fluorescence; stronger effect = higher value; 310,000 compounds, 0.35% hits; AID 2648;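 active = fluorescence ratio B-score, a plate-corrected score, at least three library SD, with initial intensity B-score within 5 SD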
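Schedule – 37 °C overnight plating, 90-min dark dye load, 20-min compound pretreatment · System – stable KCNQ1 CHO-K1 line · Probe or stimulus – thallium- and potassium-containing depolarizing buffer · Measured by – kinetic FluxOR fluorescence, 10 s baseline plus 110 s post-stimulus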
Kir21 block: inhibitors of mouse Kir2.1 inward-rectifier potassium channel; P35561; HEK293-Kir2.1, FluxOR thallium flux fluorescence; stronger effect = lower value; B-score at 10 µM; 310,000 compounds, 0.85% hits;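 active = fluorescence ratio B-score at or below minus 3 SD of library scores, with starting-brightness B-score within 2 SD, cut at about -4.2 in these data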;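 also: channel flux triggered by added potassium and thallium sulfate stimulus; B-score of peak minus minimum fluorescence over baseline after thallium stimulus; more negative B-score means stronger Kir2.1 block with less thallium influx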
KCNK3 inh conf: human KCNK3 channel inhibition, confirmation assay. 2,400 compounds, 99% hits. CHO-KCNK3 thallium flux, FluxOR fluorescence; 0% buffer, 100% carvedilol maximal block. ratio percent of control, % at 10 µM. shares compounds with KCNK3 inh. AID 651638;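 active = ratio percent of control, averaged over triplicates, above buffer control mean plus 5 SD, cut at about 64% in these data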;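 also: ratio is the fluorescence rise from min to max over baseline after thallium stimulus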
KCNK3 uninduced: KCNK3 inhibitor counter-screen hit in non-induced cells; shares compounds with KCNK3 inh; non-induced KCNK3 parental cells, FluxOR thallium flux; stronger effect = lower value; thallium flux ratio (lower = more inhibition) at 10 µM; 2,400 compounds, 40% hits; AID 651747;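 active = thallium flux ratio, averaged over three wells, more than 5 SD below the buffer control mean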;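 also: host cells are CHO cells without KCNK3 induction; ratio is peak minus trough fluorescence over baseline then normalized to buffer controls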
Starred values were filed as active, the others as inactive. This is a sample that favours compounds with a hit; in the whole collection about 3.8% have one here.

What do the screens show for `Cc1c(C(=O)N2CCN(c3ccc(C(F)(F)F)cn3)CC2)oc2ccccc12`?
KCNQ1 inh: inactive; KCNK9 inh: inactive; hERG rescue: -7; KCNK3 inh: -12*; KCNQ1 act: inactive; Kir21 block: -0.38; KCNK3 inh conf: 135*; KCNK3 uninduced: 0.15*

What do the screens show for `N#CCC(=O)Nc1ccc(C(=O)OCC(=O)N=c2sccn2Cc2ccccc2Cl)cc1`?
KCNQ1 inh: inactive; KCNK9 inh: inactive; hERG rescue: -16; KCNK3 inh: -11*; KCNQ1 act: inactive; Kir21 block: 2.8; KCNK3 inh conf: 92*; KCNK3 uninduced: inactive

How did O=C1/C(=C\c2ccc(O)cc2)SC(=S)N1/N=C/c1ccc(O)cc1 do in these assays?
KCNQ1 inh: 7*; KCNK9 inh: inactive; hERG rescue: -17; KCNK3 inh: -8.8*; KCNQ1 act: inactive; Kir21 block: -0.45; KCNK3 inh conf: 109*; KCNK3 uninduced: 0.15*

What do the screens show for `O=C(CNC(=O)c1cncc(Br)c1)Nc1ccc(F)c(F)c1F`?
KCNQ1 inh: inactive; KCNK9 inh: inactive; hERG rescue: -8; KCNK3 inh: inactive; KCNQ1 act: inactive; Kir21 block: 0.52

What do the screens show for `Cc1ccc(C(=O)OCC(=O)NC(C)c2ccccc2)cc1C` (stereo not given)?
KCNK3 inh: inactive

How did CC1(C)Cc2nc3oc4c(SCC(N)=O)ncnc4c3cc2CO1 do in these assays?
KCNQ1 inh: inactive; KCNK9 inh: inactive; hERG rescue: -7; KCNK3 inh: inactive; KCNQ1 act: inactive; Kir21 block: -2.1

Results for O=C(NCc1n[nH]c(=S)n1-c1ccc([N+](=O)[O-])cc1)c1ccc(S(=O)(=O)N2CCOCC2)cc1 ?
KCNQ1 inh: inactive; KCNK9 inh: inactive; hERG rescue: -5; KCNK3 inh: inactive; KCNQ1 act: inactive; Kir21 block: 0.09

How did Cc1cccc2cc(CN(Cc3ccco3)C(=O)c3ccncc3)c(=O)[nH]c12 do in these assays?
KCNQ1 inh: inactive; KCNK9 inh: inactive; hERG rescue: -16; KCNK3 inh: -22*; KCNQ1 act: inactive; Kir21 block: 2.2; KCNK3 inh conf: 63*; KCNK3 uninduced: inactive

How did COc1cccc(OCc2nc(-c3cccc([N+](=O)[O-])c3)no2)c1 do in these assays?
KCNQ1 inh: inactive; KCNK9 inh: inactive; hERG rescue: -7; KCNK3 inh: -10*; KCNQ1 act: inactive; Kir21 block: 0.74; KCNK3 inh conf: 99*; KCNK3 uninduced: inactive

What do the screens show for `CCCCn1c(C2CCCCC2)nc2cc3[nH]c(=O)c(C(C)C)nc3cc21`?
KCNQ1 inh: inactive; KCNK9 inh: inactive; hERG rescue: -21; KCNK3 inh: inactive; KCNQ1 act: inactive; Kir21 block: -0.72

What do the screens show for `Cc1ccc(-c2cc(C(=O)Nc3cccnc3)c3ccccc3n2)s1`?
KCNQ1 inh: inactive; KCNK9 inh: inactive; hERG rescue: -26; KCNK3 inh: -12*; KCNQ1 act: inactive; Kir21 block: -1.1; KCNK3 inh conf: 100*; KCNK3 uninduced: 0.13*

What do the screens show for `Cc1cccc(Sc2nc(-c3ccccc3)ncc2C(=O)O)c1`?
KCNQ1 inh: inactive; KCNK9 inh: inactive; hERG rescue: -7; KCNK3 inh: inactive; KCNQ1 act: inactive; Kir21 block: 0.16

How did C#CCOc1c(/C=C\c2nc(O)c([N+](=O)[O-])c(=O)[nH]2)cc(Br)cc1OC do in these assays?
KCNQ1 inh: inactive; KCNK9 inh: inactive; hERG rescue: -6; KCNK3 inh: inactive; KCNQ1 act: inactive; Kir21 block: 0.81
